In article PMC10012271 (ACS Infectious Diseases, 2023):
In brackets after ≈: the same amount, converted by molar mass. Entries after “also recorded” stand apart in the source; their conditions may differ.

Experiments:
[1] = target: human recombinant glyoxylase II (Homo sapiens, UniProt Q16775); assay: Binding specificity, glyoxylase II activity; assay type: biochemical; conditions: for reduction of glyoxylase II activity: concentration not stated in the sentence (Table S2)
[2] = tested on: Klebsiella pneumoniae ATCC 700603; assay: MIC, broth microdilution / checkerboard; assay type: cell-based
[3] = tested on: Klebsiella pneumoniae NDM; assay: MIC, broth microdilution / checkerboard; assay type: cell-based
How it was run: (§1)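 Two-fold dilution series in Mueller Hinton broth, per CLSI. Meropenem stock was in water and test compound stock in 50% DMSO, with final DMSO <1.0%. Wells got a 0.5 McFarland-standardised inoculum and were incubated at 35 °C for 18–20 h. MIC was the lowest concentration with no visible growth, run in triplicate.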

E. coli ATCC 25922 = assay: Antimicrobial susceptibility testing, broth microdilution; assay type: cell-based; conditions: Escherichia coli, ATCC25922, read-out: MIC alone
How it was run: as §1

E. coli AUS 271 (NDM-1) = assay: as above; assay type: cell-based; conditions: Escherichia coli, read-out: MIC alone
How it was run: as §1

E. coli FEK (NDM-4) = assay: as above; assay type: cell-based; conditions: Escherichia coli, read-out: MIC alone
How it was run: as §1

E. coli JAP (IMP-1) = assay: as above; assay type: cell-based; conditions: Escherichia coli, read-out: MIC alone
How it was run: as §1

E. coli TWA (IMP-8) = assay: as above; assay type: cell-based; conditions: Escherichia coli, read-out: MIC alone
How it was run: as §1

[4] = tested on: E. cloacae IR 386 (NDM-1); assay: as above; assay type: cell-based; conditions: Enterobacter cloacae, read-out: MIC alone
How it was run: as §1

E. cloacae KAR (VIM-1) = assay: as above; assay type: cell-based; conditions: Enterobacter cloacae, read-out: MIC alone
How it was run: as §1

[5] = tested on: K. pneumoniae USA 449 (NDM); assay: as above; assay type: cell-based; conditions: Klebsiella pneumoniae, read-out: MIC alone
How it was run: as §1

K. pneumoniae NDM = assay: Time kill kinetic study; assay type: cell-based; conditions: without BP1
How it was run: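 Overnight culture was diluted to about 10^6 cfu/mL and exposed to test compound fixed at 32 mg/L plus meropenem 0.5, 1 or 2 mg/L. Incubation was at 35 °C with 100 rpm shaking, alongside drug-free and meropenem-only controls. At 0, 2, 4, 6, 8 and 24 h, 0.1 mL was plated on MHA and incubated at 35 °C for ≥18 h, then cfu/mL counted. Analysis was by ANOVA.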

[6] = In vivo single-dose pharmacokinetics; parameters: species or system BALB/c mice; conditions: 10 mg/kg.b.w IP, plasma
How it was run: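 Female BALB/c mice, 6–8 weeks, acclimatised two weeks, got meropenem 10 mg/kg.b.w plus test compound 10 mg/kg.b.w together IP. Animals were killed at 0, 5, 15, 30, 45, 60, 90 and 120 min post-dose, with blood taken by cardiac puncture and stored at −80 °C. Drugs were quantified by LC–MS/MS (C18, water/acetonitrile with 0.1% TFA gradient, ESI, MRM mode).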

For `O=C(O)CN(CCN(CC(=O)O)CC(=O)O)CC(=O)O` [EDTA], the “reduction of glyoxylase II activity” value [1] was 39%.
For `c1ccc(CN(CCN(Cc2ccccn2)Cc2ccccn2)Cc2ccccn2)nc1` [TPEN, N,N,N′,N′-tetrakis(2-pyridinylmethyl)-1,2-ethanediamine], the “reduction of glyoxylase II activity” value [1] was 48%.
For `C[C@@H](O)[C@H]1C(=O)N2C(C(=O)O)=C(S[C@@H]3CN[C@H](C(=O)N(C)C)C3)[C@H](C)[C@H]12` [meropenem], the MIC ([2]; Klebsiella pneumoniae, ATCC700603) was 0.03 µg/mL, the MIC ([3]; Klebsiella pneumoniae) was 128 µg/mL and the MIC (E. coli ATCC 25922) was 0.06 µg/mL (≈ 0.156 µM). The MIC (E. coli AUS 271 (NDM-1)) was 128 µg/mL (≈ 334 µM), the MIC (E. coli FEK (NDM-4)) was 128 µg/mL (≈ 334 µM) and the MIC (E. coli JAP (IMP-1)) was 8 µg/mL (≈ 20.9 µM). The MIC (E. coli TWA (IMP-8)) was 4 µg/mL (≈ 10.4 µM), the MIC [4] was 32 µg/mL (≈ 83.4 µM) and the MIC (E. cloacae KAR (VIM-1)) was 16 µg/mL (≈ 41.7 µM). For the same compound, the MIC [5] was 128 µg/mL (≈ 334 µM), the “time-kill activity, meropenem-only test group” value (K. pneumoniae NDM) was “ineffectiveness” and the “time of peak concentration (Cmax) post drug administration” value [6] was 15 min.
For `O=C(O)CN1CCN(CC(=O)O)CCN(CC(=O)O)CC1` [NOTA, 1,4,7-triazacyclononane-1,4,7-triacetic acid], the MIC ([2]; drug alone) was “do not possess any activity; also recorded: resistant from 256 to 0.125”, the MIC ([3]; drug alone) was “do not possess any activity” and the “inhibition of glyoxylase II” value ([1]; up to 500 μM) was “did not reduce the activity”.
